For three molecules, ΔTm, MIC and IC50 results are on record in ChEMBL document CHEMBL4004831, “Naphthalene diimide-polyamine hybrids as antiproliferative agents: Focus on the architecture of the polyamine chains” (Eur J Med Chem, 2017).

Converted amounts (≈) assume the structure as drawn.

Assay [1] can be described thus: Stabilization of 5'Dabcyl/3'FAM labeled duplex DNA (unknown origin) assessed as increase in melting temperature at 2.5 uM pretreated for 5 mins at 30 degreeC followed by 5 mins incubation at 95 degreeC by fluorescence assay. Summed up: (§1)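 FRET melting in LiP buffer (10 mM LiOH, 50 mM KCl, pH 7.0 with H3PO4), ex 488 nm, em 520 nm. Samples were held 5 min at 30 °C, heated at 1 °C/min to 95 °C, held 5 min, then re-annealed. Tm came from first derivatives; ΔTm = shift with ligand at 2.5; at least three runs.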

For assay [2], the species on record is Homo sapiens. Description: Stabilization of 5'Dabcyl/3'FAM labeled human telomeric sequence G-quadruplex DNA assessed as increase in melting temperature at 2.5 uM pretreated for 5 mins at 30 degreeC followed by 5 mins incubation at 95 degreeC by fluorescence assay. The procedure, abridged:
as §1

The test system of assay [3] is Thermus aquaticus. Put plainly: Inhibition of Thermus aquaticus DNA polymerase-mediated amplification of fragment of pBR322 by PCR. The procedure, abridged: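 PCR amplification of a pBR322 fragment by Taq polymerase with increasing compound (0.25–40) for 25 cycles: 94 °C, 58 °C and 72 °C, 30 s each. Products were run on 2% agarose in 0.5X TBE (4.2 V/cm, 1.5 h) and stained with ethidium bromide. IC50 is the concentration halving activity; MIC is the lowest concentration that suppresses activity.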

Assay [4] concerns the target DNA topoisomerase 2-alpha (Homo sapiens, UniProt P11388). Description: Inhibition of human topoisomerase-2alpha-mediated relaxation of supercoiled pBR322 DNA after 1 hr by ethidium bromide staining based agarose gel electrophoresis. Summed up:
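Supercoiled pBR322 was incubated with compound (0.5–100) and 1 U human topoisomerase IIα in enzyme buffer for 1 h at 37 °C. Reactions were stopped with Tris/EDTA/NaCl loading buffer (pH 8.0) and run on 1% agarose in TAE with 0.1% SDS (4.9 V/cm, 90 min), then stained with ethidium bromide. IC50 is the concentration reducing relaxation activity by 50%.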

Sequence of DNA topoisomerase 2-alpha (P11388 whole entry): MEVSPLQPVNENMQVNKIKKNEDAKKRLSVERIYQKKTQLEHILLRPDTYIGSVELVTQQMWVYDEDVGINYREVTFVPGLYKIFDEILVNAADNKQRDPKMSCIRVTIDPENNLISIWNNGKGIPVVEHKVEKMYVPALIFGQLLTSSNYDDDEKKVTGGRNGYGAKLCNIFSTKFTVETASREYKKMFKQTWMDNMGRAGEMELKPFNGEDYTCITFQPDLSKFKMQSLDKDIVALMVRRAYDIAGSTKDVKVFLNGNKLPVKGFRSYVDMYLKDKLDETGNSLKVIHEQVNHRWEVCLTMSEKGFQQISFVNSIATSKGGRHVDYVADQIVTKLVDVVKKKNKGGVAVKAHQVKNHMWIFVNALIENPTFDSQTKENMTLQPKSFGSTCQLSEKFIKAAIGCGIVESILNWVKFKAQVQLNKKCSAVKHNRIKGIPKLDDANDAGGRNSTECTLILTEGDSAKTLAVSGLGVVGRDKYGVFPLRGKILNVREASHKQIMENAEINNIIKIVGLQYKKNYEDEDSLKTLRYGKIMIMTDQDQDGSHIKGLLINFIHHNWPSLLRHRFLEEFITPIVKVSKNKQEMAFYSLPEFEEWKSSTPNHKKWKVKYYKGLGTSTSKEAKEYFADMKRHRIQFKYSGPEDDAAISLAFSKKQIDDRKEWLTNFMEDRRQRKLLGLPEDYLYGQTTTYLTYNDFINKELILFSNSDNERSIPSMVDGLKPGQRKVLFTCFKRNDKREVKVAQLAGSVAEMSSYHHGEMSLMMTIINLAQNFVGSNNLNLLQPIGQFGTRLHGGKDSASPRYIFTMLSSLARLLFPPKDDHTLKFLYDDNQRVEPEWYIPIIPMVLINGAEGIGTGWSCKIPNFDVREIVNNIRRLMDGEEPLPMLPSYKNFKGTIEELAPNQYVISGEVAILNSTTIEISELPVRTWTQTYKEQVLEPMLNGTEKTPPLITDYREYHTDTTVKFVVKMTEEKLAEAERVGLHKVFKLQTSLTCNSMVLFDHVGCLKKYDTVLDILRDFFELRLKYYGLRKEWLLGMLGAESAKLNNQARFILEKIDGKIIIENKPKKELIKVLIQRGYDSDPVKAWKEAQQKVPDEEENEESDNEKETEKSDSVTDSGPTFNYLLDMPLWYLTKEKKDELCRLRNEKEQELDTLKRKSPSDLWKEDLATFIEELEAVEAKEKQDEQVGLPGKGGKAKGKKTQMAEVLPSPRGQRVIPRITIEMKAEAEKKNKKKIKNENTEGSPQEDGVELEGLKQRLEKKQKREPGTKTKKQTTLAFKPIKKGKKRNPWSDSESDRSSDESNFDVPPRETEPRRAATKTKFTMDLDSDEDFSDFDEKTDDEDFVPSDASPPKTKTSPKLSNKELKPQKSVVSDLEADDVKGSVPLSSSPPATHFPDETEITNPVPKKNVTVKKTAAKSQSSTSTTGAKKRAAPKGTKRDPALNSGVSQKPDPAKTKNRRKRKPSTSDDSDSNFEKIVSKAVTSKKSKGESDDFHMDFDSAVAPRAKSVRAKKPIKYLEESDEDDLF

As usually defined, the ΔTm is the change in melting temperature against a reference sample. The term IC50 denotes the concentration that gives 50% inhibition. Low readings indicate greater potency in that assay, high ones weaker potency in that assay. Turning to `COc1ccccc1CNCCCN1C(=O)c2ccc3c4c(ccc(c24)C1=O)C(=O)N(CCCNCc1ccccc1OC)C3=O`, the shift in melting temperature (ΔTm) in assay [1] was 8.4 °C; in assay [2], 20.5 °C. Further, the MIC in assay [3] was found to be 10 µM (≈ 6.21 µg/mL). The molecule further had an IC50 in assay [4] of 6 µM.
Consider `COc1ccc(CNCCCN2C(=O)c3ccc4c5c(ccc(c35)C2=O)C(=O)N(CCCNCCCCNCCCN)C4=O)c(OC)c1OC`, for which the shift in melting temperature (ΔTm) in assay [1] is 12.6 °C; in assay [2], 13.1 °C.
In the same order, the values of `COc1ccccc1CNCCCN1C(=O)c2ccc3c4c(ccc(c24)C1=O)C(=O)N(CCCNCCCNCCCN)C3=O` are 12.2 °C and 16.3 °C.
